The target in assay [1] is Histone deacetylase. Briefly: Inhibition of HDAC in human HeLa cell nuclear extract using fluor-de-lys as substrate by spectrofluorometric analysis. It is filed as cell-free.
For assay [2], the system named is MCF7. Nature of the assay: Antiproliferative activity against human MCF7 cells incubated for 48 hrs by MTT assay. It is filed as functional, cell-based. The conditions noted are these: MCF7, 48 h. (In general: Tetrazolium assays rely on reduction of a dye to a coloured formazan, in cell work by metabolically active cells.)
For assay [3], the target named is Histone deacetylase 1 (Homo sapiens, UniProt Q13547). Briefly: Inhibition of HDAC1 (unknown origin).
For assay [4], the system named is MCF7. Nature of the assay: Antiproliferative activity against human MCF7 cells incubated for 72 hrs by MTT assay. It is filed as functional, cell-based. The conditions noted are these: MCF7, 72 h.
Assay [5] relates to HeLa. Briefly: Antiproliferative activity against human HeLa cells incubated for 48 hrs by MTT assay. It is filed as functional, cell-based.
Assay [6] deals with Vero. Nature of the assay: Cytotoxicity against African green monkey Vero cells assessed as reduction in cell viability incubated for 72 hrs by MTT assay. It is filed as cell-based. The conditions noted are these: Chlorocebus sabaeus.
Assay [7] relates to HCT-116. Nature of the assay: Antiproliferative activity against human HCT116 cells incubated for 72 hrs by MTT assay. The conditions noted are these: HCT-116, 72 h. It is filed as functional, cell-based.
For assay [8], the system named is HeLa. Briefly: Antiproliferative activity against human HeLa cells incubated for 24 hrs by MTT assay. It is filed as functional, cell-based.
In assay [9] the test system is HCT-116. Nature of the assay: Antiproliferative activity against human HCT116 cells incubated for 24 hrs by MTT assay. It is filed as functional, cell-based. The conditions noted are these: HCT-116, 24 h.
Assay [10] concerns MCF7. Nature of the assay: Antiproliferative activity against human MCF7 cells incubated for 24 hrs by MTT assay. It is filed as functional, cell-based. The conditions noted are these: MCF7, 24 h.
For assay [11], the system named is HeLa. Nature of the assay: Antiproliferative activity against human HeLa cells incubated for 72 hrs by MTT assay. It is filed as functional, cell-based.
Assay [12] deals with Vero. Nature of the assay: Cytotoxicity against African green monkey Vero cells assessed as reduction in cell viability incubated for 24 hrs by MTT assay. The conditions noted are these: Chlorocebus sabaeus. It is filed as cell-based.
The target of assay [13] is T1, Histone deacetylase 8 (Homo sapiens, UniProt Q9BY41).
T1 sequence (Q9BY41 whole entry): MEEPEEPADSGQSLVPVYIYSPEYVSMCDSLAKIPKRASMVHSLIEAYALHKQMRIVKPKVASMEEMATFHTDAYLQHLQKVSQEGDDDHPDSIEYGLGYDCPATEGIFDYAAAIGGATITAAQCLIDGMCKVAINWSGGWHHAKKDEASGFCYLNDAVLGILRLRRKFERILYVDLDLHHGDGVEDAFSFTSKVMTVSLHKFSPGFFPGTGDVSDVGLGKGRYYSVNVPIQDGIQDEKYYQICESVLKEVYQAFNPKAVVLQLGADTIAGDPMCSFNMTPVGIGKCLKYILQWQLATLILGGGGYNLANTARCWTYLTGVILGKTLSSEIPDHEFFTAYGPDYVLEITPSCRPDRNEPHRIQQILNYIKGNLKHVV
Briefly: Inhibition of HDAC8 (unknown origin).

The subject of assay [14] is HCT-116. Briefly: Antiproliferative activity against human HCT116 cells incubated for 48 hrs by MTT assay. It is filed as functional, cell-based. The conditions noted are these: HCT-116, 48 h.
In assay [15] the test system is Vero. Nature of the assay: Cytotoxicity against African green monkey Vero cells assessed as reduction in cell viability incubated for 48 hrs by MTT assay. It is filed as cell-based. The conditions noted are these: Chlorocebus sabaeus.
The target in assay [16] is Histone deacetylase 2 (Homo sapiens, UniProt Q92769). Briefly: Inhibition of HDAC2 (unknown origin).
Assay [17] addresses Histone deacetylase (Homo sapiens) (UniProt Q13547+O15379+Q9UBN7+Q92769+Q9UQL6+Q8WUI4+Q9BY41+Q96DB2+P56524+Q9UKV0+Q969S8). Briefly: Inhibition of HDAC in human HCT116 cells assessed as accumulation of acetylated histone H3 levels at 40 ug/ml incubated for 24 hrs by Western blot analysis. It is filed as cell-based. The conditions noted are these: HCT-116. The method, boiled down:
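HCT116 cells exposed for 24 h to compound at 10–60 μg/mL, with a 1:1 (v/v) absolute ethanol/DMSO vehicle control. Cells were harvested, and extracted proteins were separated by SDS-PAGE. Acetylated H3 was detected by immunoblotting with ERK1/2 as the loading control. Band intensities were quantified by densitometry and expressed as fold relative to the internal control.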
(In general: In western blotting, separated proteins are transferred to a membrane and probed.)

Here are results for six compounds from ChEMBL document CHEMBL4619737, “Influence of side-chain changes on histone deacetylase inhibitory and cytotoxicity activities of curcuminoid derivatives” (Bioorg Med Chem Lett, 2020).

As usually defined, the IC50 is the concentration at which inhibition is half-maximal. By Ki is commonly meant a dissociation constant, usually derived from enzyme kinetics or from competition with a known ligand.

Values after ≈ are worked out from the molar mass of the structure shown. Active and inactive are the calls of the source. No cut-off for these calls is given here.

Sequence of Histone deacetylase 2 (Q92769 whole entry): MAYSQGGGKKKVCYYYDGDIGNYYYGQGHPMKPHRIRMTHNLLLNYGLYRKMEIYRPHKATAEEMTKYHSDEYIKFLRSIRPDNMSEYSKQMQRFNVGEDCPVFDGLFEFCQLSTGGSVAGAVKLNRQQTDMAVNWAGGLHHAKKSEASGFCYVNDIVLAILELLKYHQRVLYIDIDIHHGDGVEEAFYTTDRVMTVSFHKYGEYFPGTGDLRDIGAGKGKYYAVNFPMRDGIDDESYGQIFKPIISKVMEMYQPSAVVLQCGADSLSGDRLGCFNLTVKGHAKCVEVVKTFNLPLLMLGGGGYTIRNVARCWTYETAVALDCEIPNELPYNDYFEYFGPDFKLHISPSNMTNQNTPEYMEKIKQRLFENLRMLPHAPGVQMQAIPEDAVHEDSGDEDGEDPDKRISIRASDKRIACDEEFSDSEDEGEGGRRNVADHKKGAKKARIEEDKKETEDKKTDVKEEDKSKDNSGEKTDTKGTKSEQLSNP
Sequence of Histone deacetylase 1 (Q13547 whole entry): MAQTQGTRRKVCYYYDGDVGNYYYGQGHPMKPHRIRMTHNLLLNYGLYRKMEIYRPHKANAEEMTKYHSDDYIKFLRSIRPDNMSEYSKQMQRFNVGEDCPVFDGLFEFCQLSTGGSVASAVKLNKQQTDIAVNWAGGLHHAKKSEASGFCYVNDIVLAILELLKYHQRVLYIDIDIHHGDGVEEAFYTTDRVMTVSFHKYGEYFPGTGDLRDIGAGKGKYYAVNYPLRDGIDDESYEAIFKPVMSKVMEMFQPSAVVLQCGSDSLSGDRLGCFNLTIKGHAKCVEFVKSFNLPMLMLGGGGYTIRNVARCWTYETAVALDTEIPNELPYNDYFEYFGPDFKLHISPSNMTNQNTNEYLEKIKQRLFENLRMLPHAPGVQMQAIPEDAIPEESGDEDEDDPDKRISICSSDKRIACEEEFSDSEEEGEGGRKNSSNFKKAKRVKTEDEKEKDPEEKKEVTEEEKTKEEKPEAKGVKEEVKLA

Compound `COc1cc(CNC(=O)CCCCC(O)CC(C)C)ccc1O` (centres undefined) came in with an IC50 in assay [1] of 72 µM.
Consider `CCC(C)Oc1ccc(/C=C/C(O)=C/C(=O)/C=C/c2ccc(O)c(OC)c2)cc1` (centres undefined), for which the IC50 in assay [2] was 46.3 µg/mL (≈ 117 µM); in [4], 18.1 µg/mL (≈ 45.8 µM); in [5], 14 µg/mL (≈ 35.6 µM); in [6], > 100 µg/mL; in assay [7], 7.33 µg/mL (≈ 18.6 µM); in assay [8], 55.2 µg/mL (≈ 140 µM). For the same compound, the IC50 in [9] is 43.6 µg/mL (≈ 111 µM); in [10], > 100 µg/mL; in assay [11] it was 9.33 µg/mL (≈ 23.7 µM); in [12], > 100 µg/mL; in assay [14] it was 8.53 µg/mL (≈ 21.6 µM); in assay [15] it was > 100 µg/mL. In addition, the Ki in assay [3] amounted to 2.5 µM; in [13] it was 3.6 µM; in assay [16] it was 1.06 µM.
As to `CCC(C)Oc1ccc(/C=C/C(=O)/C=C(O)/C=C/c2ccc(OC(C)CC)c(OC)c2)cc1OC` (centres undefined), the IC50 in assay [2] is 42.1 µg/mL (≈ 87.6 µM); in assay [4], 13.9 µg/mL (≈ 28.9 µM); in assay [5], 17.5 µg/mL (≈ 36.4 µM); in [6], > 100 µg/mL; in [7] it was 7.89 µg/mL (≈ 16.4 µM); in assay [8], > 100 µg/mL. Further, the IC50 in [9] was 28.7 µg/mL (≈ 59.7 µM); in [10], > 100 µg/mL; in [11], 10.2 µg/mL (≈ 21.2 µM); in assay [12] it was > 100 µg/mL; in assay [14] it was 10.8 µg/mL (≈ 22.5 µM); in assay [15], > 100 µg/mL. The figures for the Ki in assay [3], in [13] and in assay [16] were 20.7 µM, 10.2 µM and 7.47 µM, respectively.
On to `COc1cc(/C=C/C(=O)CC(=O)/C=C/c2ccc(O)c(OC)c2)ccc1O` [CURCUMIN], for which the IC50 came out at 2.08 µg/mL (≈ 5.65 µM) in [2]; 2.03 µg/mL (≈ 5.51 µM) in [4]; 3.57 µg/mL (≈ 9.69 µM) in assay [5]; 11 µg/mL (≈ 29.8 µM) in [6]; 2.4 µg/mL (≈ 6.51 µM) in assay [7]; 5.39 µg/mL (≈ 14.6 µM) in assay [8]. In addition, the IC50 in assay [9] was 3.83 µg/mL (≈ 10.4 µM); in assay [10], 2.94 µg/mL (≈ 7.98 µM); in [11] it was 3.56 µg/mL (≈ 9.66 µM); in assay [12], 25 µg/mL (≈ 67.9 µM); in assay [14], 2.67 µg/mL (≈ 7.25 µM); in [15], 17.9 µg/mL (≈ 48.5 µM).
Take `COc1cc(/C=C/C(=O)/C=C(O)/C=C/c2ccc(OC(C)C(N)=O)c(OC)c2)ccc1OC(C)C(N)=O` (centres undefined): the IC50 came to 38.3 µg/mL (≈ 75.1 µM) in assay [2]; 30.7 µg/mL (≈ 60.2 µM) in [4]; 25.8 µg/mL (≈ 50.5 µM) in [5]; 18.7 µg/mL (≈ 36.5 µM) in [6]; 14.6 µg/mL (≈ 28.6 µM) in assay [7]; 32.3 µg/mL (≈ 63.3 µM) in [8]. For the same compound, the IC50 in [9] is 27.9 µg/mL (≈ 54.7 µM); in [10] it was 51.4 µg/mL (≈ 101 µM); in assay [11] it was 19.6 µg/mL (≈ 38.3 µM); in assay [12], > 100 µg/mL; in [14], 23.7 µg/mL (≈ 46.4 µM); in assay [15], 25.6 µg/mL (≈ 50.1 µM). The Ki worked out at 0.936 µM in assay [3], 0.88 µM in assay [13] and 0.55 µM in [16]. For the same compound, the inhibition entry in assay [17] is “Active”.
As to `COc1cc(/C=C/C(=O)/C=C(O)/C=C/c2ccc(OCC(=O)O)c(OC)c2)ccc1OCC(=O)O`, the IC50 in assay [2], in assay [4], in assay [5], in assay [6], in [7] and in assay [8] was > 100 µg/mL throughout. Moreover, the IC50 in assay [9], in assay [10], in assay [11], in assay [12], in assay [14] and in assay [15] was > 100 µg/mL throughout. Besides, the Ki in assay [3] stood at 1.96 µM; in [13] it was 14.2 µM; in [16], 3.99 µM.
